From article PMC2948526 (Antiviral chemistry & chemotherapy, 2010)

How the values were obtained:
Ad4 = Ad4 yield reduction assay; type: cell-based, human adenovirus type-4; conditions: A549 cells, 10 μM olomoucine II, 100 μM cidofovir or both
Summary of the method: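 Confluent A549 monolayers were infected with 2,000 PFU/well Ad4 (multistep growth curve, MOI 0.01) for 1 h at 37°C with rocking. They were rinsed, then kept in medium with 10 μM test compound, 100 μM cidofovir, or both. Cells and media were harvested separately at 6–96 h, and released and total virus were titrated on A549 cells. The 0 h point is the inoculum.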

[1] = WST-1 cytotoxicity assay, A549 cells; type: cell-based; conditions: human, A549 cells (human lung carcinoma epithelial cells)
Summary of the method: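 A549 cells were grown in DMEM with 10% heat-inactivated FBS and antibiotics, then exposed to test compound. Viability was measured with a WST-1 kit, following the kit protocol, as absorbance at 450 nm.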

CDK9 = conditions: cited from earlier work
[2] = tested on: human fetal foreskin fibroblast cells; test: Apoptosis as caspase-3/7 activity; type: cell-based; conditions: 15–50 μM olomoucine II; 24, 48, 72 h
Summary of the method: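 Confluent HFFF cells (DMEM, 10% heat-inactivated FBS) were exposed for 24, 48 or 72 h to test compound dilutions, to mock treatment, or to serum deprivation. Caspase-3/7 activity was read by Caspase-Glo 3/7 luminescence, following the kit protocol. Values are blank-subtracted relative luminescence units ± SD.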

[3] = WST-1 cytotoxicity assay, HFFF cells; type: cell-based, human; conditions: human, HFFF cells (human fetal foreskin fibroblasts), confluent
HFFF cells = test: WST-1 cytotoxicity assay, HFFF cells; type: cell-based, human; conditions: 2.4–5.3 μM olomoucine II, WST-1, fibroblasts

SMILES | Reduction of total virus yield (Ad4; 24 h post-infection) | Reduction of total virus yield (Ad4; 48 h post-infection) | Reduction of total virus yield (Ad4; 96 h post-infection) | CC50 at 48 h [1] | CC50 at 96 h [1] | CC50 at 120 h [1] | Higher inhibitory activity for CDK9 compared with roscovitine (CDK9) | Caspase-3/7 activity [2] | CC50 at 24 h [3] | CC50 at 48 h [3] | CC50 at 72 h [3] | CC50 at 96 h [3] | CC50 at 168 h [3] | Cytotoxicity at antiviral IC50 levels (HFFF cells)
Nc1ccn(C[C@@H](CO)OCP(=O)(O)O)c(=O)n1 [Cidofovir, (S)-1-[3-hydroxy-2-(phosphonylmethoxy)propyl]-cytosine, reference compound] | 2 log (log10 PFU) | 2 log | 3 log |  |  |  |  |  |  |  |  |  |  | 
CC[C@H](CO)Nc1nc(NCc2ccccc2O)c2ncn(C(C)C)c2n1 [Olomoucine II, 6-(2-hydroxybenzylamino)-2-{[(1R)-(hydroxymethyl)propyl]amino}-9-isopropylpurine] | 5 log (log10 PFU) | 1 log | no overall effect on virus yield | > 100 µM | > 100 µM | > 100 µM | 10 fold | caspase activation | > 100 µM | 73 ± 4 µM | 16 ± 2 µM | 17 ± 2 µM | 16 ± 3 µM | no significant cytotoxicity was detected
CC[C@H](CO)Nc1nc(NCc2ccccc2)c2ncn(C(C)C)c2n1 [Roscovitine, 2-(R)-(1-ethyl-2-hydroxyethylamino)-6-benzylamino-9-isopropylpurine, reference compound] |  |  |  | > 100 µM | > 100 µM | > 100 µM |  |  | > 100 µM | 84 ± 5 µM | 21 ± 2 µM |  | 30 ± 4 µM | 
